Test results as given in PubChem BioAssay AID1525 (The Scripps Research Institute Molecular Screening Center, 2009).
The list shows a part of the results. Values without a mark were called inactive. Active and inactive are the calls of the source.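 How the source made its calls: active means mean activation over replicates above a set limit taken from the earlier TRPN1 channel primary screen (cut at about 19% in these data); inactive means the rest.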

system: TRPN1 (NOMPC) [Danio rerio]; assay: activators of TRPN1 (NOMPC) cation channel – cell-based, HEK293 TRPN1-YFP, Fluo-8 calcium, counter-screen for TRPML3 agonist project (AID 1525); conditions: HEK293 zebrafish TRPN1-YFP, Fluo-8 calcium fluorescence; at 3 µM; active compounds read high; scaled: carbachol wells 100%, DMSO wells 0%;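 further: 100% = carbachol and 0% = 0.3% DMSO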
In short: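 test system = HEK293 cells expressing zebrafish TRPN1-YFP channel | doses = one 3 µM compound dose per well | times = Fluo-8 loading 1 h at 37 °C, then 30 min room temperature | measured by = kinetic Fluo-8 calcium fluorescence, 125 s total read | read-out = peak-to-basal fluorescence ratio scaled to % activation between controls | repeats = three replicates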

Point of comparison: `COc1ccc(Cl)cc1N(CC(=O)N1CCCCC1)S(C)(=O)=O`, activation 2.78%. Against it:
- CCOC(=O)C1=C(NC(=S)NC(=O)c2ccccc2)c2ccccc2CC1(C)C — higher, 15.5%
- COc1ccc(-c2noc(CN(C)S(=O)(=O)c3ccc(C)cc3)n2)cc1 — higher, 5.96%
- CCN(CC)C(=O)CC1(c2ccccc2OC)CCOC(C(C)C)C1 (stereo not drawn) — lower, -1.47%
- COc1ccccc1N(CC(=O)N1CCCCC1)S(=O)(=O)c1ccccc1 — lower, 1.91%
- O=S(=O)(Nc1ccccc1N1CCOCC1)c1ccc(Cl)s1 — lower, 0.07%
- C=C(C)Cn1c(C)cc(C)c(S(=O)(=O)c2ccccc2C)c1=O — lower, -3.19%
- CC1=CC(C)(C)N(C(=O)CSc2nnc(-c3ccccc3)o2)c2ccc(C)cc21 — lower, 0.12%
- c1ccc2c(C[n+]3csc4ccccc43)cccc2c1 — lower, -0.03%
- CC1CCCC(C)N1C(=O)CN1CCN(c2nc(-c3ccc(F)cc3)cs2)CC1 (stereo not drawn) — higher, 4.68%
- COc1ccc(S(=O)(=O)N2CCCC2)c(C)c1C — lower, 0.75%
- CCN(CC)S(=O)(=O)c1ccc2c3c(cccc13)C(=O)S2 — lower, -0.76%
- COc1ccc(N(CCC#N)S(=O)(=O)c2ccc(Cl)cc2)cc1 — lower, 0.61%
- CC1(C)CCCC2=C1CC1C(=O)N(c3ccccc3)C(=O)C1C2 (stereo not drawn) — lower, -0.48%
- CCOc1ccc(S(=O)(=O)N2CCCCCC2)c2ccccc12 — lower, -0.72%
- COc1cc(/C=C(\C#N)c2nc3c(s2)CC(C)CC3)ccc1O (stereo not drawn) — higher, 14%

For `O=C(CC(O)(C(F)(F)F)C(F)(F)F)Nc1ccc(Cl)c(Cl)c1`, the activation was 21.3% (active).
`Cc1cccc(C)c1N1CCN(S(=O)(=O)N2CCCCC2)CC1` was tested, and the activation was 28.3% (active).
